Calls of active or inactive are those of the source. The rule behind the calls is not given here.
Assays:
[1] = Antiproliferative activity against human HMEC1 cells after 72 hrs; format: functional, cell-based; conditions: HMEC-1, 72 h
Summary of the method: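 SV-40T-transfected HMEC-1 seeded 1.5 × 10³ cells/well in ECGM with 10% FCS, supplement mix and antibiotics, 37 °C, 5% CO2. After 24 h, a reference plate was crystal-violet stained for baseline. The remaining cells were given increasing compound concentrations (DMSO stock) for 72 h, then crystal violet stained and read at 540 nm. 0.1% DMSO in ECGM served as negative control. IC50 ± SD from three independent experiments with different passages, hexaplicates per concentration.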

[2] = Antioxidant activity in phosphate buffer assessed as trolox equivalents ratio at pH 7.4 after 15 mins by ORAC-fluorescein assay; format: physicochemical; conditions: pH 7.4, 0.25 h
Summary of the method: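 ORAC-FL: fluorescein probe (final 300 nM) in 75 mM phosphate buffer pH 7.4; antioxidant (test compounds 1–5 µM, five concentrations; Trolox 1–8 µM standards) preincubated with fluorescein 15 min at 37 °C. Reaction started with AAPH (final 12 mM). Fluorescence read every min for 80 min (ex 485/em 536 nm). AUC converted to Trolox equivalents; quadruplicate, ≥4 independent assays.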

HMEC-1 [3] = experiment: Antiangiogenic activity in HMEC1 assessed as inhibition of tube formation at 6.25 to 50 uM after 19 hrs by matrigel assay; format: functional; conditions: Homo sapiens
HMEC-1 [4] = experiment: Antiangiogenic activity in HMEC1 assessed as inhibition of tube formation at 12.5 to 100 uM after 19 hrs by matrigel assay; format: functional; conditions: Homo sapiens

Row | SMILES | IC50 [1] [µM] | Ratio [2] | inhibition (HMEC-1 [3]) | inhibition (HMEC-1 [4])
1 | COc1cc(C(=O)c2c(O)cc3c(c2O)CCC(C)(C)O3)cc(O)c1O | 7.6 | 2.1 |  | 
2 | CCC(C)C(=O)c1c(O)cc2c(c1O)CCC(C)(C)O2 (stereo not drawn) | 29.3 | 1.2 |  | 
3 | CC1(C)CCc2c(cc(O)c(C(=O)c3ccc(O)c(O)c3)c2O)O1 | 0.88 | 2.8 |  | 
4 | CCC(C)C(=O)c1c(O)cc(O)c(C/C=C(\C)CCC=C(C)C)c1O (stereo not drawn) | 11 | 0.4 | Active | 
5 | CCC(C)C(=O)c1c(O)cc(O)c2c1OC(C)(CCC=C(C)C)CC2 (stereo not drawn) |  | 0.3 |  | 
6 | COc1cc(O)c(CC=C(C)C)c(O)c1C(=O)/C=C/c1ccc(O)cc1 [XANTHOHUMOL] |  | 2.3 |  | 
7 | CCCC(C)C(=O)c1c(O)cc(O)c(C/C=C(\C)CCC=C(C)C)c1O (stereo not drawn) | 8.7 | 0.3 |  | 
8 | COc1cc(C(=O)c2c(O)cc3c(c2O)CCC(C)(C)O3)cc(OC)c1O | 23.9 | 3 |  | 
9 | COc1ccc(C(=O)c2c(O)cc3c(c2O)CCC(C)(C)O3)cc1OC | 48 | 1.3 |  | Active
10 | CC1(C)CCc2c(cc(O)c(C(=O)c3cc(O)cc(O)c3)c2O)O1 | 25.5 | 3 |  | 
11 | CC(C)=CCC/C(C)=C/Cc1c(O)cc(O)c(C(=O)C(C)C)c1O | 21 | 0.8 |  | 
12 | CC1(C)CCc2c(cc(O)c(C(=O)c3ccc(O)cc3)c2O)O1 | 53.8 | 6.6 |  | 
13 | COc1cc(C(=O)c2c(O)cc3c(c2O)CCC(C)(C)O3)cc(OC)c1OC | 51.5 |  |  | 
14 | CC(=O)c1c(O)cc(O)c2c1OC(C)(CCC=C(C)C)CC2 (stereo not drawn) | 20.3 | 0.8 |  | 
15 | COc1ccc(C(=O)c2c(O)cc3c(c2O)CCC(C)(C)O3)cc1 | 43.4 | 1.1 |  | 
16 | CCC(=O)c1c(O)cc(O)c(C/C=C(\C)CCC=C(C)C)c1O | 22.4 | 0.6 |  | 
17 | CC(=O)c1c(O)cc(O)c(C/C=C(\C)CCC=C(C)C)c1O | 22.5 | 1 |  | 
